Activity calls are given as the source filed them. No cut-off for these calls is given here.
Assays:
[1] = Cytotoxicity in human B-CLL assessed as pre-necrotic cells at 100 uM after 24 hrs by annexin V/propidium iodide staining based flow cytometry (reference value: 1.3 to 3.7%); type: functional
[2] = Cytotoxicity in human multiple myeloma cells assessed as pre-necrotic cells at 50 uM after 24 hrs by annexin V/propidium iodide staining based flow cytometry (reference value: 42.1%); type: functional, Multiple myeloma cell
[3] = Cytotoxicity in human B-CLL assessed as viable cells at 50 uM after 24 hrs by annexin V/propidium iodide staining based flow cytometry (reference value: 65.8 to 78%); type: functional; settings: read-out: Activity
[4] = test system: Canavalia ensiformis; assay: Inhibition of beta-N-acetylglucosaminidase from jack bean at pH 5; design: concentration or dose not given beside the values; settings: concentration not given here
[5] = test system: SK-BR-3; assay: Cell cycle arrest in human SKBR3 cells by accumulation of cells at G2/M phase at 100 uM after 48 hrs by propidium iodide-staining based flow cytometry (reference value: 16%); type: functional
[6] = test system: BT-474; assay: Cytotoxicity against human BT474 cells after 72 hrs by colorimetric assay; type: functional, cell-based; settings: Homo sapiens, BT-474, 72 h; read-out: IC50
How it was run: (§1)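 Cells grown in McCoy's medium (adherent lines) or RPMI-1640 (U266), each with 10% FBS, L-glutamine and antibiotics, at 37 °C in 5% CO₂. Compound dissolved as a 100 mM DMSO stock, final DMSO ≤0.4%. Cells were exposed for 72 h across a 10^-2 to 400 µM range. Viability was read by CellTiter 96 Aqueous (2–4 h incubation, absorbance 490 nm). Triplicate wells; IC50 from curve fitting.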

[7] = test system: SK-BR-3; assay: Cell cycle arrest in human SKBR3 cells by accumulation of cells at S phase at 100 uM after 48 hrs by propidium iodide-staining based flow cytometry (reference value: 30%); type: functional
[8] = test system: SK-BR-3; assay: Cell cycle arrest in human SKBR3 cells by accumulation of cells at G1 phase at 200 uM after 48 hrs by propidium iodide-staining based flow cytometry (reference value: 54%); type: functional
[9] = test system: SK-BR-3; assay: Decrease in ID1 mRNA level in human SKBR3 cells at 50 uM after 12 hrs by TLDA; type: functional, cell-based
How it was run: (§2)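 SKBR3 and MCF7 cells seeded at 2 × 10⁵ per well, treated 12 h with 50 µM compound (DMSO stock); total RNA extracted, cDNA made with random hexamers, gene expression profiled by TaqMan low-density arrays (qPCR, duplicate per gene). Normalised to RPLP0; fold change versus DMSO vehicle-treated cells, calculated as 2^-ΔΔCT.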

[10] = test system: MCF7; assay: Decrease in cyclinE1 mRNA level in human MCF7 cells at 50 uM after 12 hrs by TLDA; type: functional, cell-based; how it was run: as §2
[11] = Cytotoxicity in human multiple myeloma cells assessed as viable cells at 100 uM after 24 hrs by annexin V/propidium iodide staining based flow cytometry (reference value: 48.2%); type: functional; settings: Multiple myeloma cell, read-out: Activity
[12] = test system: MCF7; assay: Increase in CDKN1C mRNA level in human MCF7 cells at 50 uM after 12 hrs by TLDA; type: functional, cell-based; how it was run: as §2
[13] = test system: SK-BR-3; assay: Increase in CDKN1A mRNA level in human SKBR3 cells at 50 uM after 12 hrs by TLDA; type: functional, cell-based; how it was run: as §2
[14] = test system: A549; assay: Cytotoxicity against human A549 cells after 72 hrs by colorimetric assay in presence of pan-caspase inhibitor zVAD-fmk; type: functional, cell-based
[15] = Cytotoxicity in human B-CLL assessed as late apoptotic/necrotic cells at 100 uM after 24 hrs by annexin V/propidium iodide staining based flow cytometry (reference value: 10 to 14.7%); type: functional
[16] = Cytotoxicity in human multiple myeloma cells assessed as late apoptotic/necrotic cells at 50 uM after 24 hrs by annexin V/propidium iodide staining based flow cytometry (reference value: 9.1%); type: functional, Multiple myeloma cell
[17] = test system: Prunus dulcis; assay: Inhibition of beta-glucosidase from almond at 1 mM at pH 5
How it was run: (§3)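 Glycosidase panel of commercial enzymes assayed at each enzyme's optimal pH with compound at 1 mM; percentage inhibition of enzyme activity calculated.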

[18] = test system: PC-3; assay: Cytotoxicity against human PC3 cells after 72 hrs by colorimetric assay; type: functional, cell-based; settings: Homo sapiens, PC-3, 72 h; read-out: IC50; how it was run: as §1
[19] = molecular target: T1, Tissue alpha-L-fucosidase (Bos taurus) (UniProt Q2KIM0); assay: Inhibition of alpha-L-fucosidase from bovine kidney at 1 mM at pH 6; how it was run: as §3
T1 sequence (whole entry): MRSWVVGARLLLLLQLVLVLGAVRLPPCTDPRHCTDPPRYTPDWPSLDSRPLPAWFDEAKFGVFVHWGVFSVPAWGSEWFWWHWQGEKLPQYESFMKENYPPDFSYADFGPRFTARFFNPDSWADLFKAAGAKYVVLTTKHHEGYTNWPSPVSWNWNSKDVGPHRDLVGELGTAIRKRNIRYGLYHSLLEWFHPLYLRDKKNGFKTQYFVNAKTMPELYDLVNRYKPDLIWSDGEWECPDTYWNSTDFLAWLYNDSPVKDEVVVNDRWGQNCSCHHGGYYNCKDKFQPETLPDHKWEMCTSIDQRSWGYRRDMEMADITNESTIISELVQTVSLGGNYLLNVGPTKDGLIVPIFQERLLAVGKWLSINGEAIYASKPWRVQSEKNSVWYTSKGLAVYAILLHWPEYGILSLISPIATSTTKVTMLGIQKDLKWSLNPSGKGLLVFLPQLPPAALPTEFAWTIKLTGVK

[20] = Cytotoxicity in human B-CLL assessed as pre-necrotic cells at 200 uM after 24 hrs by annexin V/propidium iodide staining based flow cytometry (reference value: 1.3 to 3.7%); type: functional
[21] = Cytotoxicity in human multiple myeloma cells assessed as early apoptotic cells at 200 uM after 24 hrs by annexin V/propidium iodide staining based flow cytometry (reference value: 0.1%); type: functional, Multiple myeloma cell
[22] = test system: MCF7; assay: Increase in CDKN1A mRNA level in human MCF7 cells at 50 uM after 12 hrs by TLDA; type: functional, cell-based; how it was run: as §2
[23] = test system: Helix pomatia; assay: Inhibition of beta-mannosidase from snail at pH 4; design: concentration or dose not given beside the values; settings: concentration not given here
[24] = test system: MCF7; assay: Cytotoxicity against human MCF7 cells after 72 hrs by colorimetric assay; type: functional, cell-based; settings: Homo sapiens, MCF7, 72 h; read-out: IC50; how it was run: as §1
[25] = Cytotoxicity in human multiple myeloma cells assessed as viable cells at 200 uM after 24 hrs by annexin V/propidium iodide staining based flow cytometry (reference value: 48.2%); type: functional; settings: Multiple myeloma cell, read-out: Activity
[26] = test system: SK-BR-3; assay: Cell cycle arrest in human SKBR3 cells by accumulation of cells at G1 phase at 50 uM after 48 hrs by propidium iodide-staining based flow cytometry (reference value: 54%); type: functional
[27] = test system: SK-BR-3; assay: Cell cycle arrest in human SKBR3 cells by accumulation of cells at G2/M phase at 200 uM after 48 hrs by propidium iodide-staining based flow cytometry (reference value: 16%); type: functional
[28] = test system: SK-BR-3; assay: Decrease in cyclinE1 mRNA level in human SKBR3 cells at 50 uM after 12 hrs by TLDA; type: functional, cell-based; how it was run: as §2
[29] = Cytotoxicity in human multiple myeloma cells assessed as early apoptotic cells at 50 uM after 24 hrs by annexin V/propidium iodide staining based flow cytometry (reference value: 0.1%); type: functional, Multiple myeloma cell
[30] = Cytotoxicity in human multiple myeloma cells assessed as late apoptotic/necrotic cells at 100 uM after 24 hrs by annexin V/propidium iodide staining based flow cytometry (reference value: 9.1%); type: functional, Multiple myeloma cell
[31] = test system: Saccharomyces cerevisiae; assay: Inhibition of alpha-glucosidase from yeast at 1 mM at pH 7; how it was run: as §3

## OC[C@H](NC[C@H]1NC[C@H](O)[C@@H]1O)c1ccc(-c2ccc(C(F)(F)F)cc2)cc1
[1]
  Activity: 0.8%
[2]
  Activity: 17%
[3]
  viability at 50 µM: 27%
[4]
  inhibition: < 10%
[5]
  Activity: 43%
[6]
  IC50: 93 µM
[7]
  Activity: 9%
[8]
  Activity: 42%
[9]
  Activity: Active
[10]
  Activity: Active
[11]
  viability at 100 µM: 27.6%
[12]
  Activity: Active
[13]
  Activity: Active
[14]
  Activity: Active
[15]
  Activity: 11.1%
[16]
  Activity: 37.9%
[17]
  inhibition: 50%
[18]
  IC50: 132 µM
[19]
  inhibition: < 10%
[20]
  Activity: 0.5%
[21]
  Activity: 0.3%
[22]
  Activity: Active
[23]
  inhibition: < 10%
[24]
  IC50: 77 µM
[25]
  viability at 200 µM: 3%
[26]
  Activity: 57%
[27]
  Activity: 42%
[28]
  Activity: Active
[29]
  Activity: 2.3%
[30]
  Activity: 52.6%
[31]
  inhibition: < 10%

— ChEMBL document CHEMBL1157882, “Novel 2-[(benzylamino)methyl]pyrrolidine-3,4-diol derivatives as alpha-mannosidase inhibitors and with antitumor activities against hematological and solid malignancies” (Bioorg Med Chem, 2010)
